≈ marks a conversion by molar mass, not a printed value.
Key:
Escherichia coli = assay: Antibacterial activity against Escherichia coli NCTC 10416 at 5 mg/ml after 24 hrs by agar disc diffusion method; type: functional; conditions: NCTC 10416, 24 h, read-out: DIZ
Outline: (§1)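 Agar well-diffusion using 1 cm wells, each loaded with 100 of compound solution (5 mg/mL in DMF). Bacteria were maintained on nutrient agar and plated as a standard suspension. Plates were incubated 24 h at 35 °C, and inhibition zone diameters were measured.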

HepG2 [1] = assay: Cytotoxicity against human HepG2 cells after 48 hrs by SRB assay; type: functional, cell-based; conditions: HepG2, 48 h
Outline: (§2)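 SRB assay per Skehan: compounds at 5.0, 12.5, 25 and 50 were added to cell monolayers in triplicate wells per dose for 48 h at 37 °C, 5% CO2. Cells were then fixed and stained with SRB, excess stain was removed with acetic acid, and bound dye was recovered in Tris EDTA. Surviving fraction was plotted against concentration, and IC50 was read from the dose–response curves.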

HepG2 [2] = assay: Cytotoxicity against human HepG2 cells assessed as surviving fraction at 12.5 ug/ml after 48 hrs by SRB assay relative to control; type: functional; outline: as §2
HeLa [3] = assay: Cytotoxicity against human HeLa cells after 48 hrs by SRB assay; type: functional, cell-based; outline: as §2
HeLa [4] = assay: Cytotoxicity against human HeLa cells assessed as surviving fraction at 25 ug/ml after 48 hrs by SRB assay relative to control; type: functional; outline: as §2
HCT-116 [5] = assay: Cytotoxicity against human HCT116 cells assessed as surviving fraction at 50 ug/ml after 48 hrs by SRB assay relative to control; type: functional; outline: as §2
HeLa [6] = assay: Cytotoxicity against human HeLa cells assessed as surviving fraction at 5 ug/ml after 48 hrs by SRB assay relative to control; type: functional; outline: as §2
MCF7 [7] = assay: Cytotoxicity against human MCF7 cells assessed as surviving fraction at 5 ug/ml after 48 hrs by SRB assay relative to control; type: functional; outline: as §2
Bacillus subtilis = assay: Antibacterial activity against Bacillus subtilis NCTC 1040 at 5 mg/ml after 24 hrs by agar disc diffusion method; type: functional; conditions: NCTC 1040, 24 h, read-out: DIZ; outline: as §1
HCT-116 [8] = assay: Cytotoxicity against human HCT116 cells after 48 hrs by SRB assay; type: functional, cell-based; conditions: HCT-116, 48 h; outline: as §2
HEp-2 [9] = assay: Cytotoxicity against human Hep2 cells assessed as surviving fraction at 5 ug/ml after 48 hrs by SRB assay relative to control; type: functional; outline: as §2
MCF7 [10] = assay: Cytotoxicity against human MCF7 cells assessed as surviving fraction at 50 ug/ml after 48 hrs by SRB assay relative to control; type: functional; outline: as §2
MCF7 [11] = assay: Cytotoxicity against human MCF7 cells assessed as surviving fraction at 25 ug/ml after 48 hrs by SRB assay relative to control; type: functional; outline: as §2
[12] = Antitumor activity against mouse EAC cells assessed as inhibition of cell viability at 100 ug/ml by Trypan blue assay; type: functional; conditions: Ehrlich
Outline: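 EAC cells were taken by needle aspiration of ascitic fluid from preinoculated mice and diluted 1:10 in saline. Then 0.1 mL of cell suspension, 0.8 mL RPMI 1640 and 0.1 mL compound were incubated 2 h at 37 °C. Dead cells were counted by trypan blue exclusion, and % non-viable = non-viable/total cells × 100.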

HepG2 [13] = assay: Cytotoxicity against human HepG2 cells assessed as surviving fraction at 25 ug/ml after 48 hrs by SRB assay relative to control; type: functional; outline: as §2
Candida albicans = assay: Antifungal activity against Candida albicans IMRU 3669 at 5 mg/ml by agar disc diffusion method; type: functional; conditions: read-out: DIZ
HEp-2 [14] = assay: Cytotoxicity against human Hep2 cells assessed as surviving fraction at 50 ug/ml after 48 hrs by SRB assay relative to control; type: functional; outline: as §2
HepG2 [15] = assay: Cytotoxicity against human HepG2 cells assessed as surviving fraction at 5 ug/ml after 48 hrs by SRB assay relative to control; type: functional; outline: as §2
HeLa [16] = assay: Cytotoxicity against human HeLa cells assessed as surviving fraction at 12.5 ug/ml after 48 hrs by SRB assay relative to control; type: functional; outline: as §2
HCT-116 [17] = assay: Cytotoxicity against human HCT116 cells assessed as surviving fraction at 5 ug/ml after 48 hrs by SRB assay relative to control; type: functional; outline: as §2
HEp-2 [18] = assay: Cytotoxicity against human Hep2 cells assessed as surviving fraction at 12.5 ug/ml after 48 hrs by SRB assay relative to control; type: functional; outline: as §2
MCF7 [19] = assay: Cytotoxicity against human MCF7 cells assessed as surviving fraction at 12.5 ug/ml after 48 hrs by SRB assay relative to control; type: functional; outline: as §2
Micrococcus luteus = assay: Antibacterial activity against Sarcina lutea ATCC 934 at 5 mg/ml after 24 hrs by agar disc diffusion method; type: functional; conditions: ATCC 934, 24 h, read-out: DIZ; outline: as §1
HCT-116 [20] = assay: Cytotoxicity against human HCT116 cells assessed as surviving fraction at 25 ug/ml after 48 hrs by SRB assay relative to control; type: functional; outline: as §2
HEp-2 [21] = assay: Cytotoxicity against human Hep2 cells after 48 hrs by SRB assay; type: functional, cell-based; conditions: HEp-2, 48 h; outline: as §2
MCF7 [22] = assay: Cytotoxicity against human MCF7 cells after 48 hrs by SRB assay; type: functional, cell-based; conditions: MCF7, 48 h; outline: as §2
HeLa [23] = assay: Cytotoxicity against human HeLa cells assessed as surviving fraction at 50 ug/ml after 48 hrs by SRB assay relative to control; type: functional; outline: as §2
Staphylococcus aureus = assay: Antibacterial activity against Staphylococcus aureus NCTC 7447 at 5 mg/ml after 24 hrs by agar disc diffusion method; type: functional; conditions: NCTC 7447, 24 h, read-out: DIZ; outline: as §1
HCT-116 [24] = assay: Cytotoxicity against human HCT116 cells assessed as surviving fraction at 12.5 ug/ml after 48 hrs by SRB assay relative to control; type: functional; outline: as §2
HEp-2 [25] = assay: Cytotoxicity against human Hep2 cells assessed as surviving fraction at 25 ug/ml after 48 hrs by SRB assay relative to control; type: functional; outline: as §2
Aspergillus flavus = assay: Antifungal activity against Aspergillus flavus at 5 mg/ml by agar disc diffusion method; type: functional; conditions: read-out: DIZ
HepG2 [26] = assay: Cytotoxicity against human HepG2 cells assessed as surviving fraction at 50 ug/ml after 48 hrs by SRB assay relative to control; type: functional; outline: as §2

COc1ccc(N2C(=N)C(=S)N(c3ccc(OC)cc3OC)C2=O)cc1
zone of inhibition at 5000 µg/mL (Escherichia coli): 24.5 mm | IC50 (HepG2 [1]): 4.34 µg/mL (≈ 11.7 µM) | Activity (HepG2 [2]): 0.28 | IC50 (HeLa [3]): 3.12 µg/mL (≈ 8.4 µM) | Activity (HeLa [4]): 0.17 | Activity (HCT-116 [5]): 0.29 | Activity (HeLa [6]): 0.21 | Activity (MCF7 [7]): 0.25 | zone of inhibition at 5000 µg/mL (Bacillus subtilis): 20 mm | IC50 (HCT-116 [8]): 3.73 µg/mL (≈ 10 µM) | Activity (HEp-2 [9]): 0.36 | Activity (MCF7 [10]): 0.27 | Activity (MCF7 [11]): 0.18 | inhibition at 100 µg/mL [12]: 80% | Activity (HepG2 [13]): 0.19 | zone of inhibition at 5000 µg/mL (Candida albicans): 22 mm | Activity (HEp-2 [14]): 0.28 | Activity (HepG2 [15]): 0.42 | Activity (HeLa [16]): 0.16 | Activity (HCT-116 [17]): 0.35 | Activity (HEp-2 [18]): 0.2 | Activity (MCF7 [19]): 0.17 | zone of inhibition at 5000 µg/mL (Micrococcus luteus): 24 mm | Activity (HCT-116 [20]): 0.19 | IC50 (HEp-2 [21]): 3.89 µg/mL (≈ 10.5 µM) | IC50 (MCF7 [22]): 3.28 µg/mL (≈ 8.83 µM) | Activity (HeLa [23]): 0.23 | zone of inhibition at 5000 µg/mL (Staphylococcus aureus): 20 mm | Activity (HCT-116 [24]): 0.26 | Activity (HEp-2 [25]): 0.21 | zone of inhibition at 5000 µg/mL (Aspergillus flavus): 17 mm | Activity (HepG2 [26]): 0.23

COc1ccc(N2C(=O)N(c3ccc(C)cc3)C(=N)C2=S)c(OC)c1
zone of inhibition at 5000 µg/mL (Escherichia coli): 25.5 mm | IC50 (HepG2 [1]): 6.78 µg/mL (≈ 19.1 µM) | Activity (HepG2 [2]): 0.22 | IC50 (HeLa [3]): 2.97 µg/mL (≈ 8.36 µM) | Activity (HeLa [4]): 0.22 | Activity (HCT-116 [5]): 0.26 | Activity (HeLa [6]): 0.24 | Activity (MCF7 [7]): 0.43 | zone of inhibition at 5000 µg/mL (Bacillus subtilis): 22.5 mm | IC50 (HCT-116 [8]): 4.04 µg/mL (≈ 11.4 µM) | Activity (HEp-2 [9]): 0.6 | Activity (MCF7 [10]): 0.29 | Activity (MCF7 [11]): 0.21 | inhibition at 100 µg/mL [12]: 70% | Activity (HepG2 [13]): 0.23 | zone of inhibition at 5000 µg/mL (Candida albicans): 17.5 mm | Activity (HEp-2 [14]): 0.3 | Activity (HepG2 [15]): 0.6 | Activity (HeLa [16]): 0.14 | Activity (HCT-116 [17]): 0.38 | Activity (HEp-2 [18]): 0.31 | Activity (MCF7 [19]): 0.21 | zone of inhibition at 5000 µg/mL (Micrococcus luteus): 25 mm | Activity (HCT-116 [20]): 0.2 | IC50 (HEp-2 [21]): 7.09 µg/mL (≈ 19.9 µM) | IC50 (MCF7 [22]): 4.34 µg/mL (≈ 12.2 µM) | Activity (HeLa [23]): 0.26 | zone of inhibition at 5000 µg/mL (Staphylococcus aureus): 22 mm | Activity (HCT-116 [24]): 0.15 | Activity (HEp-2 [25]): 0.16 | zone of inhibition at 5000 µg/mL (Aspergillus flavus): 14 mm | Activity (HepG2 [26]): 0.24

N=C1C(=S)N(c2ccc(Cl)cc2)C(=O)N1Cc1ccccc1
zone of inhibition at 5000 µg/mL (Escherichia coli): 22 mm | IC50 (HepG2 [1]): 4.34 µg/mL (≈ 13.2 µM) | Activity (HepG2 [2]): 0.22 | IC50 (HeLa [3]): 9.68 µg/mL (≈ 29.4 µM) | Activity (HeLa [4]): 0.29 | Activity (HCT-116 [5]): 0.28 | Activity (HeLa [6]): 0.44 | Activity (MCF7 [7]): 0.49 | zone of inhibition at 5000 µg/mL (Bacillus subtilis): 21 mm | IC50 (HCT-116 [8]): 4.19 µg/mL (≈ 12.7 µM) | Activity (HEp-2 [9]): 0.24 | Activity (MCF7 [10]): 0.2 | Activity (MCF7 [11]): 0.16 | inhibition at 100 µg/mL [12]: 80% | Activity (HepG2 [13]): 0.21 | zone of inhibition at 5000 µg/mL (Candida albicans): 22 mm | Activity (HEp-2 [14]): 0.28 | Activity (HepG2 [15]): 0.45 | Activity (HeLa [16]): 0.18 | Activity (HCT-116 [17]): 0.24 | Activity (HEp-2 [18]): 0.22 | Activity (MCF7 [19]): 0.12 | zone of inhibition at 5000 µg/mL (Micrococcus luteus): 20 mm | Activity (HCT-116 [20]): 0.16 | IC50 (HEp-2 [21]): 3.28 µg/mL (≈ 9.95 µM) | IC50 (MCF7 [22]): 4.65 µg/mL (≈ 14.1 µM) | Activity (HeLa [23]): 0.33 | zone of inhibition at 5000 µg/mL (Staphylococcus aureus): 21 mm | Activity (HCT-116 [24]): 0.22 | Activity (HEp-2 [25]): 0.16 | zone of inhibition at 5000 µg/mL (Aspergillus flavus): 18 mm | Activity (HepG2 [26]): 0.3

COc1ccc(N2C(=O)N(c3ccc(SC)cc3)C(=N)C2=S)c(OC)c1
zone of inhibition at 5000 µg/mL (Escherichia coli): 19 mm | IC50 (HepG2 [1]): 11.8 µg/mL (≈ 30.5 µM) | Activity (HepG2 [2]): 0.47 | IC50 (HeLa [3]): 9.83 µg/mL (≈ 25.4 µM) | Activity (HeLa [4]): 0.2 | Activity (HCT-116 [5]): 0.35 | Activity (HeLa [6]): 0.74 | Activity (MCF7 [7]): 0.68 | zone of inhibition at 5000 µg/mL (Bacillus subtilis): 18 mm | IC50 (HCT-116 [8]): 10.6 µg/mL (≈ 27.4 µM) | Activity (HEp-2 [9]): 0.71 | Activity (MCF7 [10]): 0.28 | Activity (MCF7 [11]): 0.19 | inhibition at 100 µg/mL [12]: 70% | Activity (HepG2 [13]): 0.19 | zone of inhibition at 5000 µg/mL (Candida albicans): 20 mm | Activity (HEp-2 [14]): 0.27 | Activity (HepG2 [15]): 0.69 | Activity (HeLa [16]): 0.37 | Activity (HCT-116 [17]): 0.74 | Activity (HEp-2 [18]): 0.49 | Activity (MCF7 [19]): 0.49 | zone of inhibition at 5000 µg/mL (Micrococcus luteus): 18 mm | Activity (HCT-116 [20]): 0.24 | IC50 (HEp-2 [21]): 12.1 µg/mL (≈ 31.2 µM) | IC50 (MCF7 [22]): 12 µg/mL (≈ 31 µM) | Activity (HeLa [23]): 0.22 | zone of inhibition at 5000 µg/mL (Staphylococcus aureus): 18 mm | Activity (HCT-116 [24]): 0.42 | Activity (HEp-2 [25]): 0.2 | zone of inhibition at 5000 µg/mL (Aspergillus flavus): 14 mm | Activity (HepG2 [26]): 0.24
